Assay outcomes (PubChem)
HIF act: HIF pathway transcriptional activation; U2OS HRE-luciferase reporter, luminescence; normalized: DMSO 0%, desferrioxamine 100%; activation, % at 7.5 µM (by protocol); 0.32% of 300,000 active; AID 1910;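 active = mean activation of at least 10% of the iron chelator positive control signal, with at least half of replicates also reaching 10%; inconclusive = mean and replicate majority disagree about reaching 10%; inactive = mean and most replicates under 10%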
Bfl-1 A1 inh: inhibitors of the anti-apoptotic protein A1, read as caspase activation | MEF A1-2A-BIM cells, Caspase-Glo 3/7 luminescence, 3 h; percent of clofoctol response, vehicle zero | caspase activation, % (concentration not given with the values) | 0.066% of 330,000 active | AID 2462;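 active = over half of replicate activation scores above 10%, or exactly half above 10 with the replicate mean above 10; inconclusive = replicate mean below 10 yet half the replicates above 10; inactive = over half of replicates below 10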
Beta apoptosis: beta cell apoptosis inhibition; 0.8% of 300,000 active; protection from apoptosis, % (test concentration not listed); INS-1E cytokine-induced death, ATP luminescence, 48 h; percent of positive-control rescue, neutral wells zero;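 active = Every replicate reaches about 75%, or at least half do and their mean reaches it too, limit read from the data; inconclusive = At least half of replicates reach the limit but their mean does not; inactive = Under half of replicates reach the limit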;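 note: higher means more ATP so stronger rescue from cytokine killing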
KLF5 inh: suppresses KLF5 promoter-driven expression; DLD-1 KLF5 promoter-luciferase reporter, luminescence; AID 1700; inhibition, % at 5 µM; 0.23% of 290,000 active;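 active = inhibition above a per-plate limit of that plate's mean compound inhibition plus 3 SD, cut at about 60% in these data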;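 note: higher means less KLF5 promoter-driven luciferase light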
T cruzi repl: blocks replication of Trypanosoma cruzi. T. cruzi beta-gal in NIH3T3, luminescence, 90 h. inhibition, % (no concentration beside the values). 1.4% of 300,000 active;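 active = mean inhibition across valid replicates above about 55%, limit read from the data; inconclusive = mean below that limit but half or more replicates reach it; inactive = mean below it, under half of replicates reach it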;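 note: signal also drops with host cell toxicity which is not excluded here; higher percent means less beta-gal luminescence so fewer parasites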
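Read-out: Parasite load inhibition, % | Test system: Mouse NIH/3T3 fibroblasts infected with β-gal-expressing T. cruzi Tulahuen C4 | Amount: 5,000 cells/well | Medium: DMEM, 2% fetal bovine serum | Signal: GalScreen β-gal luminescence, detergent lysis, 60 min | Timing: 3 h attach, ≥90 h co-culture | Also added: Tulahuen C4 trypomastigotes, 5000/well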
Hits are given with their value; n = inactive; u = inconclusive; x = no result shown; ! = a repeat was not active. Shown are actives, neighbours in structure and some others; about 2.3% of the full set was active somewhere.

SMILES | HIF act | Bfl-1 A1 inh | Beta apoptosis | KLF5 inh | T cruzi repl
Cc1ccc2oc(=O)cc(CN3CCN(C/C=C/c4ccccc4)CC3)c2c1 | n | n | n | n | 56.6
CC(OC(=O)CCCN=C1NS(=O)(=O)c2ccccc21)C(=O)Nc1ccccc1F (centres undefined) | n | n | n | x | n
O=C1[C@H]2[C@@H](c3ccc(F)cc3)N3C(=O)N(c4cccc(F)c4)C(=O)[C@@]3(Cc3ccc(Cl)cc3)[C@H]2C(=O)N1C1CCCCC1 | n | n | n | x | n
Cc1csc(SCC(=O)Nc2sc3c(c2C#N)CCC3)n1 | n | n | n | n | n
CCc1ccc(-c2nc(CS(=O)CC(=O)NCc3ccc4c(c3)OCO4)c(C)o2)cc1 (centres undefined) | n | n | n | n | n
CNC(=O)c1sc(N2N=C3/C(=C/c4ccccc4)CCCC3C2c2ccccc2)nc1C (centres undefined) | n | n | 98 | n | n
CCOc1ccccc1N1CCN(CC(=O)Nc2ccnn2C2CCCC2)CC1 | x | n | n | x | x
COc1ccc2oc(C(=O)OCC(=O)Nc3cc(S(=O)(=O)N4CCOCC4)ccc3OC)c(C)c2c1 | n | n | n | x | n
O=C1c2ccccc2NC(c2ccc(Br)s2)N1O (centres undefined) | n | n | n | x | n
OCC1(Cc2ccc(Cl)cc2)CCN(Cc2ccc(Oc3ncccn3)cc2)CC1 | n | n | n | n | 59.1
O=C(COC(=O)C1=NN(c2ccccc2)C(=O)CC1)NCc1ccccc1Cl | x | n | n | x | x
COc1ccccc1OCCNC(=O)CNC(=O)c1ccc(C(C)(C)C)cc1 | x | n | n | x | x
Cc1ccc(CN2CCSc3ccc(C(=O)NC4CCN(Cc5ccccc5)CC4)cc32)cc1 | n | n | n | n | 57.5
[O-]/C(=C(\C(=S)Nc1cccc2ccccc12)[n+]1ccccc1)c1cccs1 | 55 | n | n | n | n
Cc1nn(C)c(C(=O)Nc2ccn(Cc3c(F)c(F)cc(F)c3F)n2)c1[N+](=O)[O-] | n | n | n | n | n
O=C(CSc1nc2[nH]ncc2c(=O)n1-c1ccc(Cl)c(Cl)c1)NCc1ccccc1Cl | n | n | n | n | 58
COCCCN1CC(=O)N2Cc3[nH]c4ccccc4c3C[C@H]2C1=O | n | n | n | n | n
COC(=O)c1ccc(OC)c(Cn2c(=O)n(C)c(=O)c3sccc32)c1 | n | n | n | n | n
CCCN1CCC2(CC1)NC(C(=O)O)Cc1c2[nH]c2ccccc12 (centres undefined) | n | n | n | n | n
O=C1C2C(c3ccccc3)CC=CC2[C@H](c2cccc([N+](=O)[O-])c2)N1Cc1ccccc1 (some centres undefined) | n | n | n | x | 56.1
COc1ccccc1CNC(=O)c1ccc(CS(=O)(=O)c2ccc(C)cc2)o1 | n | n | n | n | n
Cc1cc(C)n(CCC(=O)N/N=C/c2c(O)ccc3ccccc23)n1 | 17 | n | 93 | n | n
COc1ccc(CN2CCN(Cc3cccc4nonc34)CC2CCO)c(C)c1C (centres undefined) | n | n | n | n | 66
CCS(=O)(=O)c1ncc(Cl)c(C(=O)Nc2ccc(S(=O)(=O)N3CCCC(C)C3)cc2)n1 (centres undefined) | x | 49 | 106 | n | 56
CC1(C)Cc2c(cnn2-c2ccc(F)cc2)C(NC(=O)CCCN2CCCCC2=O)C1 (centres undefined) | n | n | n | n | n
SMILES | HIF act | Bfl-1 A1 inh | Beta apoptosis | KLF5 inh | T cruzi repl
O=C(COc1ccccc1[N+](=O)[O-])Nc1ccc(NC(=O)c2cc3ccccc3o2)cc1 | n | 7.5 | n | n | n
O=[N+]([O-])c1ccc2c(OCc3nnc(-c4ccccc4Br)o3)ncnc2c1 | n | n | n | n | 71
COc1cc(CSc2nnnn2-c2ccc(C)cc2)cc(OC)c1OC | n | n | 102 | n | n
CCOc1ccccc1CN1CCN(CC2=Cc3cc(OC)ccc3OC2)CC1CCO (centres undefined) | n | n | n | n | 55
CCCc1nc2ccccc2c(C(=O)OCC(=O)N2CCc3ccccc32)c1CC | n | n | n | n | 58
Cc1ccc(C)c(Cn2c(O)c(N=NC(=S)Nc3ccccc3F)c3ccccc32)c1 | n | n | n | n | 67
CCC(C)(C)n1nnnc1C(c1cccnc1)N1CCC(Cc2ccccc2)CC1 (centres undefined) | n | n | n | n | 64
Cc1cc(C)c2sc(N(CCCN(C)C)C(=O)c3ccc(S(=O)(=O)N(C)C4CCCCC4)cc3)nc2c1 | n | n | x | x | 55.4
CCc1ccc(NC(=O)CCc2nnc3ccc(N4CCCC4)nn23)cc1 | n | n | n | n | n
Cc1nn(C)c(C)c1NC(=O)COc1ccc(Cl)cc1Br | x | n | n | x | x
Fc1ccc(SCCc2ccncc2)cc1 | n | n | n | n | 67.6!
C=CCNc1nc(N2CCCC2)nc2ccccc12 | n | n | n | n | n
